SMILES strings stand for the structures. Hit rate of the full screen: of about 300,000 compounds, about 120 (0.04%) were called active. Only a selection was taken, and actives are over-represented in it overall. A number with no mark means an inactive call.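 How the source made its calls: active means more than half of replicate wells score below -50%, meaning over 50% inhibition versus plate controls; inconclusive means some replicates but at most half score below -50%; inactive means no replicate scores below -50%.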

Glycogen synthase kinase-3 beta (Homo sapiens), sequence (P49841 whole entry, looked up, the tested form may be a part): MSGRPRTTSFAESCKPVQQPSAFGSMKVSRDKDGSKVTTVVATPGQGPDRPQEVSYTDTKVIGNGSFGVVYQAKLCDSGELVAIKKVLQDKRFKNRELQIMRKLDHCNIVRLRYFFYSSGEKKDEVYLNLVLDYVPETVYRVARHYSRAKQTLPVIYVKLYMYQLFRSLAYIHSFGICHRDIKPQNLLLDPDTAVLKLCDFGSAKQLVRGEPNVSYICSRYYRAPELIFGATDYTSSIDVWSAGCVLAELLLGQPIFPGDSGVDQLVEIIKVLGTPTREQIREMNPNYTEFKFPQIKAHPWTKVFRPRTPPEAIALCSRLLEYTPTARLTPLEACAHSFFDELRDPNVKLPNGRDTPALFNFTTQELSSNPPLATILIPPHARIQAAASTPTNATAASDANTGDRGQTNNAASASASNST

This experiment concerns the target Glycogen synthase kinase-3 beta (Homo sapiens) (UniProt P49841). Put plainly: human GSK3beta kinase inhibitors, primary screen, biochemical, cell-free homogeneous, HTS (AID 2097).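 Further: 0% = median DMSO wells and -100% = median GW8510 positive control wells.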 Particulars: GST-GSK3beta kinase, ADP-Glo luminescence, 60 min; at 10 µM; hits give low values. The gist of the method:
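Test system: GST-fused GSK3beta enzyme, cell-free | Quantity: 1.6 ng GST-GSK3beta enzyme per well | Reagent: 25 µM ATP with peptide substrate | Schedule: 60 min enzyme reaction, room temperature | Signal: Luminescent ADP-Glo measurement of ADP formed | Read-out basis: Score relative to plate controls | Control set: DMSO and 20 µM GW8510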
On to `O=c1c2c(ncn1Cc1ccccc1)nc1n2CCC1`, for which the activity score (negative = inhibition) is -1.79%.

As for `COCCCNC(=O)CNC(=S)N(Cc1cc(OC)c(OC)c(OC)c1)C1CCCC1`, the activity score (negative = inhibition) was -1.22%.

Turning to `O=C(OCc1nnc(-c2ccccc2)o1)c1cc(=O)[nH]c2ccccc12`, the activity score (negative = inhibition) is -0.304%.

Consider `Cc1cc(C)n2nc(C(=O)N(C)C(c3ccccc3)c3ccccc3)nc2n1`, for which the activity score (negative = inhibition) was -1.04%.

For `COc1ccc2ccccc2c1CNCc1ccccn1`, the activity score (negative = inhibition) is -4.15%.

Take `CNC(=O)NC(=O)C(OC(=O)c1cccc(S(=O)(=O)N2CCCCC2)c1)c1ccccc1` (centres undefined): the activity score (negative = inhibition) was 1.44%.

As to `CC(=O)C1=C(C)NC(C)=C(C(C)=O)C1c1cn(-c2ccccc2)nc1-c1cccs1`, the activity score (negative = inhibition) is -1.7%.

For the compound `Cc1ccc(S(=O)(=O)/N=S(\C)C(C)C)cc1` (centres undefined), the activity score (negative = inhibition) was -3.78%.

For the compound `Nc1nc(NCCCN2CCOCC2)nc(Nc2ccccc2)c1[N+](=O)[O-]`, the activity score (negative = inhibition) is -73.5% (active).

As for `Oc1c(Cl)cc(Cl)cc1/C=N/c1ncn[nH]1`, the activity score (negative = inhibition) is 0.992%.

Consider `Cc1ccc(OCC(=O)Nc2ccc(C(=O)O)cc2NC(=O)COc2ccc(C)c(C)c2)cc1C`, for which the activity score (negative = inhibition) was 2.29%.

With `O=C(NCc1cccnc1)c1cc(S(=O)(=O)N2CCOCC2)c(Cl)cc1Cl`, the activity score (negative = inhibition) is -0.415%.

`CCn1cc(C(=O)NCCC(=O)NCCO)c(=O)c2cc3c(cc21)OCO3`: the activity score (negative = inhibition) was -2.21%.

Consider `CC(=O)N1CC[n+]2c(-c3ccc([N+](=O)[O-])cc3)csc21`, for which the activity score (negative = inhibition) was -0.11%.

Turning to `CC(C)(C)NC(=O)CN(C(=O)c1csnn1)c1ccccc1-c1ccccc1`, the activity score (negative = inhibition) was -0.766%.

Take `CCC1(c2ccccc2)NC(=O)N(CC(=O)Nc2ccccc2C(=O)NC2CCCC2)C1=O` (centres undefined): the activity score (negative = inhibition) was 1.66%.

For the compound `COc1ccccc1CNC(=O)C1CCN(S(=O)(=O)c2ccc3c(c2)OCCO3)CC1`, the activity score (negative = inhibition) was -1.16%.

For the compound `Cn1c(=O)[nH]c(=O)c2c1nc(N1CCN(C(c3ccccc3)c3ccccc3)CC1)n2CCO`, the activity score (negative = inhibition) is -22.6%.

Regarding `Cc1nn(-c2ccccc2)c2c1c(C)c(CCC(=O)NCC1CCCO1)c(=O)n2C` (centres undefined), the activity score (negative = inhibition) was -0.881%.

As for `O=C(CCCN1C(=O)CSc2ncccc21)N1CCN(c2cccc(C(F)(F)F)c2)CC1`, the activity score (negative = inhibition) was -4.32%.

In the case of `CC1CN(c2nc(Nc3ccccc3)nc(N)c2[N+](=O)[O-])CC(C)O1` (centres undefined), the activity score (negative = inhibition) is -27.9%.

On to `CCC(C(=O)OCC(=O)Nc1ccccc1-c1ccccc1)c1ccccc1` (centres undefined), for which the activity score (negative = inhibition) was 0.894%.

As for `COC(=O)/C(=C\Nc1ccccc1)NC(=O)c1ccc(Cl)cc1Cl`, the activity score (negative = inhibition) was 1.73%.

Consider `O=C(N/N=C/c1ccccc1O)/C(=C/c1ccccc1)CCO`, for which the activity score (negative = inhibition) was 0.241%.

For the compound `OCCCNc1nc(-c2ccccc2)c2cc(Cl)ccc2n1`, the activity score (negative = inhibition) is 0.00658%.

For `COC(C[C@H](O)CC(=O)[C@@H](C)OCc1ccccc1)OC`, the activity score (negative = inhibition) was -8.84%.

With `C=CCn1cc(C(=O)NCc2ccc(Cl)cc2)c(=O)c2cc(S(=O)(=O)N(CC)CC)ccc21`, the activity score (negative = inhibition) was 4.27%.

`COc1ccc(N(CC(=O)N2CCCCCC2)S(=O)(=O)c2ccccc2)cc1`: the activity score (negative = inhibition) was -4.12%.

Turning to `Cc1nc(C)c(-c2nnc(-c3cccc(S(=O)(=O)N(C)C)c3)o2)cc1C(=O)NN`, the activity score (negative = inhibition) was -3.56%.

As for `CCN(CC(=O)N1CCCC1)S(=O)(=O)c1ccc(F)cc1`, the activity score (negative = inhibition) was -0.618%.

In the case of `CC(CCc1ccccc1)NCC(O)c1cccc([N+](=O)[O-])c1` (centres undefined), the activity score (negative = inhibition) is 0.339%.

Regarding `C[C@H](NC(=O)c1ccccc1Cl)C(=O)OCCOc1cccc(Cl)c1`, the activity score (negative = inhibition) was -1.48%.

On to `O=C(CCN1C(=O)c2ccccc2C1=O)NNC(=O)c1ccc(Cl)cc1Cl`, for which the activity score (negative = inhibition) was 1.29%.

Regarding `CSC1=NC2(C)CCCCC2C12C=CC(=O)C=C2` (centres undefined), the activity score (negative = inhibition) is 2.87%.

Consider `Cc1c(C(=O)NCCN(C)C)oc2ccc(S(=O)(=O)N3CCCC3)cc12`, for which the activity score (negative = inhibition) is -4.78%.

Turning to `CN1CCN(/N=C/c2ccc(-c3ccc([N+](=O)[O-])cc3)o2)CC1`, the activity score (negative = inhibition) was -0.646%.

For `CC(=O)Nc1ccc(C(=O)Nc2cccc(S(=O)(=O)NC3=NCCC3)c2)cc1`, the activity score (negative = inhibition) is 1.23%.

In the case of `Cc1cc(C)c(-c2csc(NC(=O)CCCc3nc4ccccc4c(=O)[nH]3)n2)c(C)c1`, the activity score (negative = inhibition) is 2.17%.

For `Cc1ccc(C2=NN(C)c3nc4ccccc4n3C2)cc1`, the activity score (negative = inhibition) is 1.54%.

Consider `Cc1nnc(C)c2c(C)n(N)c(C)c12`, for which the activity score (negative = inhibition) was 1.96%.

As for `COC(=O)Nc1ccc(S(=O)(=O)N2CCN(CCN3C(=O)C4C5C=CC(C5)C4C3=O)CC2)cc1` (centres undefined), the activity score (negative = inhibition) was -3.94%.

For `COc1ccc(S(=O)(=O)NCCCCOc2ccc(Cl)cc2)cc1`, the activity score (negative = inhibition) was -0.131%.

For the compound `COCCn1c(SCC(=O)Nc2ccccc2F)nc2c(c1=O)SCC2`, the activity score (negative = inhibition) is 0.573%.

For the compound `CCOc1ccc(/C=N/Nc2nncc(-c3ccccc3)n2)cc1OC`, the activity score (negative = inhibition) was -0.0724%.

With `COc1ccccc1C(=O)N(C1=NC(C)CS1)c1ccc(Cl)cc1` (centres undefined), the activity score (negative = inhibition) is 6.2%.

As to `O=C1C(=O)N(CCCN2CCOCC2)C(c2ccc([N+](=O)[O-])cc2)/C1=C(\O)c1ccc2c(c1)OCCO2` (centres undefined), the activity score (negative = inhibition) is 1.45%.

With `CCN(C(=O)C1CCCN(c2nc(-c3ccc(OC)cc3)no2)C1)c1ccc(OC)cc1` (centres undefined), the activity score (negative = inhibition) was -3.3%.

In the case of `COc1ccc(C(=O)C2CCCN(C(=O)c3ccc(OC)o3)C2)c(C)c1` (centres undefined), the activity score (negative = inhibition) is 0.0837%.

As to `COc1ccc(Cl)cc1NC(=O)CN(C)C(=O)CCCc1c[nH]c2ccccc12`, the activity score (negative = inhibition) is -0.853%.

In the case of `CCOc1ccccc1C(=O)NC1CC2CCCC(C1)N2Cc1ccccc1` (centres undefined), the activity score (negative = inhibition) is 1.55%.

Take `CCc1noc(C)c1C(=O)N1CCCSC1=Nc1ccccc1OC`: the activity score (negative = inhibition) was 3.72%.

Turning to `COc1cc(/C=N\Nc2ccc([N+](=O)[O-])cn2)ccc1OCC(=O)O`, the activity score (negative = inhibition) was -70.1% (active).

`COc1cccc(CCNC(=O)COc2cccc3c2OC(C)(C)C3)c1`: the activity score (negative = inhibition) was 1.98%.

For the compound `NC(=O)C[n+]1cccc(C(N)=O)c1`, the activity score (negative = inhibition) is 2.13%.

For the compound `O=C(NCc1ccco1)C1CCCN1S(=O)(=O)c1ccccc1C(F)(F)F` (centres undefined), the activity score (negative = inhibition) is 1.38%.

In the case of `COc1cc(CN2CCC(n3nccc3NC(=O)CCCc3ccccc3)CC2)ccc1O`, the activity score (negative = inhibition) was 1.56%.

In the case of `CC1(C)Cc2ccccc2/C(=C/C(=O)c2ccccc2)N1`, the activity score (negative = inhibition) is -1.05%.

On to `COc1ccc(CCc2nc(-c3cccs3)no2)cc1`, for which the activity score (negative = inhibition) is 2.12%.

As for `CC(=O)Nc1ccccc1OC(C)C(=O)N1CCC(C)CC1` (centres undefined), the activity score (negative = inhibition) was 0.974%.

With `CCCCC1S/C(=N/N=C/c2cccs2)NC1=O` (centres undefined), the activity score (negative = inhibition) was 0.416%.

Take `Cc1ccc(OCCNC(=O)CNC(=O)c2ccc(C)c(C)c2)cc1`: the activity score (negative = inhibition) is -1.65%.

In the case of `COc1ccccc1N1CCC(N2CCN(CC(C)(C)C)C(CCO)C2)CC1` (centres undefined), the activity score (negative = inhibition) was -1.04%.

`O=CN1CCN(C(=O)c2ccc3c(c2)OCO3)CC1`: the activity score (negative = inhibition) is 2.93%.

In the case of `CCCc1ccc(OCC(O)CN2CCN(C(=O)OCC)CC2)cc1` (centres undefined), the activity score (negative = inhibition) is 4.1%.

For the compound `Cc1c(CCC(=O)N[C@@H](CC(C)C)C(=O)O)c(=O)oc2c(C)c3oc4c(c3cc12)CCCC4`, the activity score (negative = inhibition) is -23.5%.

On to `O=C(Nc1ccccc1)Nc1nnc(COc2ccccc2F)s1`, for which the activity score (negative = inhibition) is 0.847%.

For `O=[N+]([O-])c1ccc(NCCCN2CCOCC2)c(Cl)c1`, the activity score (negative = inhibition) was -5.04%.

With `O=C1COc2ccc(C(=O)COC(=O)C3CC(O)CN3S(=O)(=O)c3ccc(Cl)cc3)cc2N1` (centres undefined), the activity score (negative = inhibition) was 1.53%.

Consider `C=CCOc1c2ccc(C(=O)N(CC)c3ccc(OC)cc3)cc2nn1C`, for which the activity score (negative = inhibition) is 0.746%.

For the compound `CC(C)Nc1nnc(SC(C)C(=O)N(C)C2CCCCC2)s1` (centres undefined), the activity score (negative = inhibition) was -10.4%.

Consider `CCO[C@@H]1OC(C(=O)NC2CC2)=C[C@H](C)[C@H]1CCCO`, for which the activity score (negative = inhibition) was 1.19%.

For `CSCCNCc1cn(-c2ccc(F)cc2F)nc1-c1ccccc1C`, the activity score (negative = inhibition) was 6.14%.

Turning to `CCCCC(NC(=O)c1cccc(Br)c1)C(=O)O` (centres undefined), the activity score (negative = inhibition) is -0.419%.

With `C/C(CC(=O)NCc1ccc(Cl)cc1)=N\NC(=O)COc1ccc(C)cc1Br`, the activity score (negative = inhibition) was -2.78%.

As for `O=C(/C=C/c1cccc([N+](=O)[O-])c1)NCCSCc1ccco1`, the activity score (negative = inhibition) was -1%.

For `Cc1ccc(NC(=O)Cn2cccc2C2=NC(c3ccccc3)CO2)c(C)c1` (centres undefined), the activity score (negative = inhibition) was -1.16%.

Regarding `CCOC(=O)C[C@H]1c2ccc(C(F)(F)F)cc2S(=O)(=O)N1c1ccccc1`, the activity score (negative = inhibition) was 3.21%.

On to `CC(=O)c1ccc(NC(=S)N(Cc2ccccc2)C(C)C2CC2)cc1` (centres undefined), for which the activity score (negative = inhibition) is -0.731%.

Regarding `Cc1c(NC(=S)NC(=O)CCc2ccccc2)c(=O)n(-c2ccccc2)n1C`, the activity score (negative = inhibition) is 0.697%.

Regarding `C1=C(N2CCOCC2)/C(=C/c2nc3ccccc3[nH]2)CC1`, the activity score (negative = inhibition) is -1.13%.

As for `COC(=O)C1=NNC2(c3ccc(C)cc3)C(=O)N(c3cccc(C)c3C)C(=O)C12` (centres undefined), the activity score (negative = inhibition) was 1.69%.

As to `Nc1nonc1-n1nnc(C(=O)N/N=C/c2ccccc2O)c1CN1CCCC1`, the activity score (negative = inhibition) was -36.9%.

Take `CCCN1C2CCCC1CC(NC(=O)c1cccc(OC)c1)C2` (centres undefined): the activity score (negative = inhibition) was 2.34%.

Turning to `CN(CCNC(=O)c1cc2c(-c3ccccc3F)nn(C)c2s1)C1CCCCC1`, the activity score (negative = inhibition) was -2.3%.

Regarding `COC(=O)c1ccc(CN2C(=O)NC(c3ccccc3)(c3ccccc3)C2=O)o1`, the activity score (negative = inhibition) was -0.96%.

With `CCn1cc(C(=O)N[C@@H](C)C(=O)NCCO)c(=O)c2cc3c(cc21)OCO3`, the activity score (negative = inhibition) was -0.599%.

Take `O=[N+]([O-])c1cc([N+](=O)[O-])c(Oc2cc(F)cc(F)c2F)cc1NN1CCCCC1`: the activity score (negative = inhibition) was -1.52%.

On to `CC(NC(=O)C1CCCN(S(=O)(=O)c2ccc(-n3cnnn3)cc2)C1)c1ccc(F)cc1` (centres undefined), for which the activity score (negative = inhibition) is -1.62%.

`COc1cc(NC(=O)C2CCN(c3cnccn3)CC2)cc(OC)c1`: the activity score (negative = inhibition) was -0.841%.

For the origin of these results see PubChem BioAssay AID2097 (Broad Institute, 2009).
